# pIC50: −log10 of the molar value.
# Legend:
# [1] = target: Cyclin-dependent kinase 1 (Homo sapiens, UniProt P06493); experiment: Inhibition of recombinant CDK1 by IMAP assay
# Outline: (§1)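 Recombinant enzyme mixed with test compound and substrate peptide/ATP solution, incubated 90 min at 30 °C; enzyme quantity, ATP, substrate and cation set per kinase. IMAP reagent then added for 5 min at room temperature, and peptide phosphorylation quantified by fluorescence polarization.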
# HCT-116 = experiment: Cytotoxicity against human HCT116 cells after 96 hrs by WST8 assay; details: HCT-116, 96 h
# DU-145 = experiment: Cytotoxicity against human DU145 cells after 96 hrs by WST8 assay; details: DU-145, 96 h
# [2] = target: Tyrosine-protein kinase Fyn (Homo sapiens, UniProt P06241); experiment: Inhibition of recombinant Fyn by TR-FRET assay
# Tyrosine-protein kinase Fyn, sequence (P06241 whole entry): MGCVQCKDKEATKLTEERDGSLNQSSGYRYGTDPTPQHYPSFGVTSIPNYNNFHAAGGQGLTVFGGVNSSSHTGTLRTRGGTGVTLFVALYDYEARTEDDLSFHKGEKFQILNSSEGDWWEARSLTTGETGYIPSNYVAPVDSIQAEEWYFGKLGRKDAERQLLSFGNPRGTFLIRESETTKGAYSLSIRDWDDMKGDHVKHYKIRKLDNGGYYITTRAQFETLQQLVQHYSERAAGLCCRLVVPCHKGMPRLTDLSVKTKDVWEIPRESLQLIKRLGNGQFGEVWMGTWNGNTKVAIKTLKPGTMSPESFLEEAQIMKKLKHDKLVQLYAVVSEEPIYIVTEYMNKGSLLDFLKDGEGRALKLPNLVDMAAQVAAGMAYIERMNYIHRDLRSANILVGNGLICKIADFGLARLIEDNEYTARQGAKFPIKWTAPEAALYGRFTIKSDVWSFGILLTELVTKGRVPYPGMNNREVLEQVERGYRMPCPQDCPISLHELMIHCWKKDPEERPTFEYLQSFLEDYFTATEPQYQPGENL
# Outline: (§2)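 Recombinant tyrosine kinase incubated with test compound and substrate peptide/ATP for 90 min at 30 °C; enzyme amount, ATP level, substrate and cation vary by kinase. Reaction stopped, then TR-FRET reagent with europium-labelled anti-phospho-substrate antibody added for 5 min at room temperature; substrate phosphorylation read as time-resolved fluorescence.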
# WiDr = experiment: Cytotoxicity against human WiDr cells after 96 hrs by WST8 assay
# [3] = target: RAC-alpha serine/threonine-protein kinase (Homo sapiens, UniProt P31749); experiment: Inhibition of recombinant AKT1 by IMAP assay; outline: as §1
# RAC-alpha serine/threonine-protein kinase, sequence (P31749 whole entry): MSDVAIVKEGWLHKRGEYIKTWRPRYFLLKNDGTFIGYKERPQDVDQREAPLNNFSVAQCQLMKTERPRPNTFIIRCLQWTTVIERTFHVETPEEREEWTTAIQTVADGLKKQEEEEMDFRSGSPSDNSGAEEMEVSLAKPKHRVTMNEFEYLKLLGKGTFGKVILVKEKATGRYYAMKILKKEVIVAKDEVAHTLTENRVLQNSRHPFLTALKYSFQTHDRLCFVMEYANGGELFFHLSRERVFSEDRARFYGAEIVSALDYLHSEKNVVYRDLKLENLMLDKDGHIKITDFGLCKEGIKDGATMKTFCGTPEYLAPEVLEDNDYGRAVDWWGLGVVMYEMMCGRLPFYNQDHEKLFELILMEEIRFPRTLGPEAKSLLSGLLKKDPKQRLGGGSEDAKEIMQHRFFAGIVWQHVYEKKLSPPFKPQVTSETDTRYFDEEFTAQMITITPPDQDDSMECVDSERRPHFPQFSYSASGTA
# [4] = Inhibition of recombinant PDGFR by TR-FRET assay; outline: as §2
# Ephrin type-A receptor 2 = Ephrin type-A receptor 2 (Homo sapiens, UniProt P29317); experiment: Inhibition of recombinant EphA2 by TR-FRET assay; outline: as §2
# Ephrin type-A receptor 2, sequence (P29317 whole entry): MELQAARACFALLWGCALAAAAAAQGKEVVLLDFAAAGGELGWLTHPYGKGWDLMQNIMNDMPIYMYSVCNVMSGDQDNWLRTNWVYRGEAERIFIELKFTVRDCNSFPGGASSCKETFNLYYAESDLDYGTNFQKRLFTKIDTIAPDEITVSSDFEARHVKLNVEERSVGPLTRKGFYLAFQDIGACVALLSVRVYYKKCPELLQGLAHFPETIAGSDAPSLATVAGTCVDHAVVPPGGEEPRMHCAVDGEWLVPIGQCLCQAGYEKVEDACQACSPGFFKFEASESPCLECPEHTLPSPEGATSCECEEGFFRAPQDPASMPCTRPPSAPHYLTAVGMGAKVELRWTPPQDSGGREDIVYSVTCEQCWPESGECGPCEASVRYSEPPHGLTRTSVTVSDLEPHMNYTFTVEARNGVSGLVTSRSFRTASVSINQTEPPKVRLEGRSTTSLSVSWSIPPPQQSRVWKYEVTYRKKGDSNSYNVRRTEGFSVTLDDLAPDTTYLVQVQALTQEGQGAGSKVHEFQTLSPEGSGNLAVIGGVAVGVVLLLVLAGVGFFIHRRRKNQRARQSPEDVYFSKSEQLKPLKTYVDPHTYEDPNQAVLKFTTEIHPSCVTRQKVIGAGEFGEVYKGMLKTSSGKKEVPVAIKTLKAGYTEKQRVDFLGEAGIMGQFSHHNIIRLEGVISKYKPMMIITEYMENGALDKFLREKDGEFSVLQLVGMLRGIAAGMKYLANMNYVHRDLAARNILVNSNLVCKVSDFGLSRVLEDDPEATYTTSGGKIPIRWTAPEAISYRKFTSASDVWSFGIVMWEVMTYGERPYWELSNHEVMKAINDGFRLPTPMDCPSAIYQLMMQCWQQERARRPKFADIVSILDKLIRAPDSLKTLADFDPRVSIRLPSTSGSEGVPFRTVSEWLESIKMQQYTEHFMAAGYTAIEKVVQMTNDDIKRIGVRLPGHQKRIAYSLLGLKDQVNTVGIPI
# Calu-6 = experiment: Cytotoxicity against human Calu6 cells after 96 hrs by WST8 assay; details: Calu-6, 96 h
# [5] = target: Protein kinase C alpha type (Homo sapiens, UniProt P17252); experiment: Inhibition of recombinant PKCalpha by IMAP assay; outline: as §1
# [6] = target: Mast/stem cell growth factor receptor Kit (Homo sapiens, UniProt P10721); experiment: Inhibition of recombinant Kit by TR-FRET assay; outline: as §2
# Mast/stem cell growth factor receptor Kit, sequence (P10721 whole entry): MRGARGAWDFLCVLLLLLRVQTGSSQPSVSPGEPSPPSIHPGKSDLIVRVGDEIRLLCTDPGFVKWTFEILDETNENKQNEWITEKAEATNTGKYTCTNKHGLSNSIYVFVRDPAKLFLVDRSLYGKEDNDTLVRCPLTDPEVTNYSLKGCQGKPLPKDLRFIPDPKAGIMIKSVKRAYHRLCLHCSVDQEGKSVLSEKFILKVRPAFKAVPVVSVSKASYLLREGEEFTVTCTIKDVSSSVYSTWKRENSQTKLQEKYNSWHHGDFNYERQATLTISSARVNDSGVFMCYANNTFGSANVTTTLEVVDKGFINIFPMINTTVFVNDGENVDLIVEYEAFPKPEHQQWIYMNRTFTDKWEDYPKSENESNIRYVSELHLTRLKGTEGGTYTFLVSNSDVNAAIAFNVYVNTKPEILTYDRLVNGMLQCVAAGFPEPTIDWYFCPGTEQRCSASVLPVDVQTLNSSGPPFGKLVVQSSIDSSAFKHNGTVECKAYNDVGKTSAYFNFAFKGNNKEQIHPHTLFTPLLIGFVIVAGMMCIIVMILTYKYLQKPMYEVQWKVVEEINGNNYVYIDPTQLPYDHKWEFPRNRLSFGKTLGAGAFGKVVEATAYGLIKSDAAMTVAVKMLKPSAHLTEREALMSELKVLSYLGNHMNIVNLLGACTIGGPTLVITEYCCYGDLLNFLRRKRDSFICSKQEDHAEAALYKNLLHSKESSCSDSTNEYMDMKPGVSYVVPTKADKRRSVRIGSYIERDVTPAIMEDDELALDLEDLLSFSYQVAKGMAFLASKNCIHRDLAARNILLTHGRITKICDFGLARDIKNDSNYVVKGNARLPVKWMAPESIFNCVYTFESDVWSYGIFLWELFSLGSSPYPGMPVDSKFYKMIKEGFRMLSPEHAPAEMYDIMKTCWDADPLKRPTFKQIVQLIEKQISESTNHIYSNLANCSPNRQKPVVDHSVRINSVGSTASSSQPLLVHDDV
# HUVEC = experiment: Inhibition of HGF-induced proliferation of HUVEC after 96 hrs by WST8 assay; details: Homo sapiens
# ASPC1 = experiment: Cytotoxicity against human AsPC1 cells after 96 hrs by WST8 assay; details: ASPC1, 96 h
# T47D = experiment: Cytotoxicity against human T47D cells after 96 hrs by WST8 assay
# [7] = target: Protein-tyrosine kinase 6 (Homo sapiens, UniProt Q13882); experiment: Inhibition of recombinant BRK by TR-FRET assay; outline: as §2
# [8] = target: T1, Receptor-type tyrosine-protein kinase FLT3 (Homo sapiens, UniProt P36888); experiment: Inhibition of recombinant Flt3 by TR-FRET assay; outline: as §2
# T1 sequence (P36888 whole entry): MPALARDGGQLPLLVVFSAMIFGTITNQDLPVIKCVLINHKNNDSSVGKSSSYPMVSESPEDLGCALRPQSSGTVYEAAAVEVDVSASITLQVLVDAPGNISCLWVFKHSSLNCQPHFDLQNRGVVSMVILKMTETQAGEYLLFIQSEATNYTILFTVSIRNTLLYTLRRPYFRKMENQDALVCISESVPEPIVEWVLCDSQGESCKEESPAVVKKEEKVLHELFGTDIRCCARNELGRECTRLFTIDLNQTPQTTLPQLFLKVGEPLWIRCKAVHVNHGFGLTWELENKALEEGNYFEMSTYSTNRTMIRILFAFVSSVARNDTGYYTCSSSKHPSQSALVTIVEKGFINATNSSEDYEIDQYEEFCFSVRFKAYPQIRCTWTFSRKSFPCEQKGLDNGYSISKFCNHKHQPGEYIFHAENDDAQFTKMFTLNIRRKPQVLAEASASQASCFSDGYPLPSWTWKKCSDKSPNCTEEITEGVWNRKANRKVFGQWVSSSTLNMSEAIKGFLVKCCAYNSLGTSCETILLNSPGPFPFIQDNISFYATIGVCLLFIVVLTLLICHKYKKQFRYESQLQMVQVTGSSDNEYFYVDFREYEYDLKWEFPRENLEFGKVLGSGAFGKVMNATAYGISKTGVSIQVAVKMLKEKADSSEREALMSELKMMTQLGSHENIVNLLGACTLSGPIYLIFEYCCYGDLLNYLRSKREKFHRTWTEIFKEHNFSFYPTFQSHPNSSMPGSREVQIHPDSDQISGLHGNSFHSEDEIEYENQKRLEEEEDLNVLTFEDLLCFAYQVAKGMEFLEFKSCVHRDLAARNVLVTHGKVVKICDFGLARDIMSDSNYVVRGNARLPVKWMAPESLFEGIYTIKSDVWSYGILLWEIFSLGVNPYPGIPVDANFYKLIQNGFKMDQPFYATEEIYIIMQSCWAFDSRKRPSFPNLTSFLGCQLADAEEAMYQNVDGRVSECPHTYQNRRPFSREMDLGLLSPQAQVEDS
# [9] = target: Tyrosine-protein kinase ABL1 (Homo sapiens, UniProt P00519); experiment: Inhibition of recombinant Abl by TR-FRET assay; outline: as §2
# Tyrosine-protein kinase ABL1, sequence (P00519 whole entry): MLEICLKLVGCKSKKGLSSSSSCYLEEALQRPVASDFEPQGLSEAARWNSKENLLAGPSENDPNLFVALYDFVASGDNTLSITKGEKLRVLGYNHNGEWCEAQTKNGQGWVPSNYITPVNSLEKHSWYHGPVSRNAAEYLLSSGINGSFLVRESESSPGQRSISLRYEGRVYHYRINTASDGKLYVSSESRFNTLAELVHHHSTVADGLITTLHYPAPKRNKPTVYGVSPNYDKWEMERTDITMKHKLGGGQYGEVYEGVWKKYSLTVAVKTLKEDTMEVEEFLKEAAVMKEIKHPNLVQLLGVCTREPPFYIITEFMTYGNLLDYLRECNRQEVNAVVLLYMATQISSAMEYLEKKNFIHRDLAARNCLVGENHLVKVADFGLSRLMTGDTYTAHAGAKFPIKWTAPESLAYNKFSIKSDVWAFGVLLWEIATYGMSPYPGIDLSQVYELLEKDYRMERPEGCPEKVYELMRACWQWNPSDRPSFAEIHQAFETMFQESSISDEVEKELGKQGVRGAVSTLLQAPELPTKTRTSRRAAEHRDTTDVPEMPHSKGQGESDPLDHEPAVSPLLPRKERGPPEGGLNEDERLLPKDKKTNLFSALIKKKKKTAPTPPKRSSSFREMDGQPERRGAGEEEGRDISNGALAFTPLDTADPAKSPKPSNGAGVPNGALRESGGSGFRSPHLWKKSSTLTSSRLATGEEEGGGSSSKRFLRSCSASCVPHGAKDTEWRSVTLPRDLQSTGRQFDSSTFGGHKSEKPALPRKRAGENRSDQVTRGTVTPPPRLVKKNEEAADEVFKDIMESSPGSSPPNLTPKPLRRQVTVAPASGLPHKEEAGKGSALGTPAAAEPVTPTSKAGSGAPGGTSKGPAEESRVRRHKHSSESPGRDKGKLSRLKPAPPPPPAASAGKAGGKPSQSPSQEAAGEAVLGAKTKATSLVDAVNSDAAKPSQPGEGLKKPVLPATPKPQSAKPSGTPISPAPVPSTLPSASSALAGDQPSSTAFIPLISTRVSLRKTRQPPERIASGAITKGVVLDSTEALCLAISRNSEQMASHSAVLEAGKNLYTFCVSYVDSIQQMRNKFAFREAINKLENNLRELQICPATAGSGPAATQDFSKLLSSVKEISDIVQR
# BXPC-3 = experiment: Cytotoxicity against human BxPC3 cells after 96 hrs by WST8 assay; details: BXPC-3, 96 h
# Cyclin-dependent kinase 1, sequence (P06493 whole entry): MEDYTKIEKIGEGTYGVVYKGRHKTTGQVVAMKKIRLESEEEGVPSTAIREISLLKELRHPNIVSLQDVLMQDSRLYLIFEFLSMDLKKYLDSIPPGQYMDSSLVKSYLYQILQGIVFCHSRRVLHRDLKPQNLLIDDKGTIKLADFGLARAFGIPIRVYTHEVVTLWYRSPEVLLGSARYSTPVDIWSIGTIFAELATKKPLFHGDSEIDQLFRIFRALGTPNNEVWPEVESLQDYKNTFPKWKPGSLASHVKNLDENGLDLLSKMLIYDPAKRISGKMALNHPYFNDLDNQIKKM
structure (smiles),measurement,setting,value
C[C@@H](Oc1ccc2ncc(C3CC3C(N)=O)cc2c1)c1c(Cl)ccc(F)c1Cl (stereo partly drawn),pIC50,[1],< 4.30
same,pIC50,HCT-116,< 6.00
same,pIC50,DU-145,< 6.00
same,pIC50,[2],4.60
same,pIC50,WiDr,< 6.00
same,pIC50,[3],< 4.30
same,pIC50,[4],< 4.30
same,pIC50,Ephrin type-A receptor 2,5.28
same,pIC50,Calu-6,< 6.00
same,pIC50,[5],< 4.30
same,pIC50,[6],4.39
same,pIC50,HUVEC,6.52
same,pIC50,ASPC1,< 6.00
same,pIC50,T47D,< 6.00
same,pIC50,[7],< 4.30
same,pIC50,[8],4.82
same,pIC50,[9],< 4.30
same,pIC50,BXPC-3,< 6.00

# From ChEMBL document CHEMBL1156877, “Discovery of 6-benzyloxyquinolines as c-Met selective kinase inhibitors” (Bioorg Med Chem Lett, 2010)
